Data taken from ChEMBL document CHEMBL1130160 (J Med Chem, 1997).

Columns and labels:
Rattus norvegicus [1] = test: Dose required to reduce serum cholesterol by 50% relative to OVX controls was determined (in vivo); assay type: functional
How it was run: (§1)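 OVX Sprague–Dawley rats (75 days old), 5–6 per group, dosed once daily by oral gavage for 4 consecutive days, starting 14 days after ovariectomy. Vehicle was 20% β-hydroxycyclodextrin at 1 mL/kg, or 1.5% carboxymethylcellulose in some cases. Rats were fasted after the last dose and bled by cardiac puncture next morning.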

Rattus norvegicus [2] = test: Percent decrease in serum cholesterol relative to OVX control at 0.1 mg/kg in rat was determined (in vivo); assay type: functional; how it was run: as §1
Rattus norvegicus [3] = test: Percent decrease in serum cholesterol relative to OVX control at 1 mg/kg in rat; assay type: functional; how it was run: as §1
Rattus norvegicus [4] = test: Percent decrease in serum cholesterol relative to OVX control at 10 mg/kg in rat was determined (in vivo); assay type: functional; how it was run: as §1
Rattus norvegicus [5] = test: Minimum effective dose at which significant increase in uterine eosinophil peroxidase (EPO) activity in rat was determined (in vivo); assay type: functional; settings: read-out: MED
Rattus norvegicus [6] = test: Minimum effective dose at which significant increase in uterine weight/body weight in rat was determined (in vivo); assay type: functional; settings: read-out: MED
How it was run: (§2)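 In 75-day OVX Sprague–Dawley rats dosed orally for 4 days, beginning 2 weeks post-ovariectomy with 5–6 rats per group, whole uteri were weighed the morning after fasting. MED is the lowest dose giving a significant (p≤0.05) rise in uterine weight/body weight, expressed as % increase over OVX controls ±SE.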

Rattus norvegicus [7] = test: Minimum effective dose at which significant increase in uterine weight/body weight in rat was determined (in vivo); expressed as % increase relative to ovariectomized (OVX) controls; assay type: functional; how it was run: as §2
Estrogen receptor = Estrogen receptor (Homo sapiens, UniProt Q92731+P03372); settings: mcf7
Rattus norvegicus [8] = test: Percent decrease in serum cholesterol relative to OVX control at 1.0 mg/kg in rats; assay type: functional; how it was run: as §1

SMILES	IC50 (Estrogen receptor)	ED50 (Rattus norvegicus [1])	Decrease (Rattus norvegicus [2])	Decrease (Rattus norvegicus [3])	Decrease (Rattus norvegicus [4])	minimal effective dose (Rattus norvegicus [5])	minimal effective dose (Rattus norvegicus [6])	Increase (Rattus norvegicus [7])	Decrease (Rattus norvegicus [8])
CC/C(=C(\c1ccccc1)c1ccc(OCCN(C)C)cc1)c1ccccc1 [TAMOXIFEN]		0.2 mg/kg	39.2%	71.1%	67%	0.1 mg/kg	0.1 mg/kg	62.4%	
O=C(c1ccc(OCCN2CCCCC2)cc1)c1c(-c2ccc(O)cc2)sc2c(O)cccc12	300 nM		-6.1%	-11.7%	-3.4%	> 10 mg/kg	10 mg/kg	43.5%	
COc1ccc2c(C(=O)c3ccc(OCCN4CCCCC4)cc3)c(-c3ccc(CO)cc3)sc2c1	600 nM								
O=C(c1ccc(OCCN2CCCCC2)cc1)c1c(-c2cccs2)sc2cc(O)ccc12	20 nM	11 mg/kg				> 10 mg/kg	1 mg/kg		-0.9%
C#Cc1ccc(-c2sc3cc(O)ccc3c2C(=O)c2ccc(OCCN3CCCCC3)cc2)cc1		> 10 mg/kg	9.1%	32.7%	35.8%	> 10 mg/kg	> 10 mg/kg		
NC(=O)c1ccc(-c2sc3cc(O)ccc3c2C(=O)c2ccc(OCCN3CCCCC3)cc2)cc1			-3.2%	-21.3%	10%	> 10 mg/kg	> 10 mg/kg		
C#Cc1ccc2c(C(=O)c3ccc(OCCN4CCCCC4)cc3)c(-c3ccc(O)cc3)sc2c1		0.5 mg/kg	39.4%	58.7%	65.8%	> 10 mg/kg	1 mg/kg	27.8%	
Cc1cc2c(C(=O)c3ccc(OCCN4CCCCC4)cc3)c(-c3ccc(O)cc3)sc2c(C)c1O	500 nM								
COc1cc(O)ccc1-c1sc2cc(O)ccc2c1C(=O)c1ccc(OCCN2CCCCC2)cc1	2 nM	< 0.1 mg/kg		79%		1 mg/kg	0.1 mg/kg		
O=C(c1ccc(OCCN2CCCCC2)cc1)c1c(-c2ccc(O)cc2)sc2cccc(O)c12	190 nM	> 10 mg/kg	29.6%	18%	31.8%	> 10 mg/kg	> 10 mg/kg		
O=C(O)c1ccc(-c2sc3cc(O)ccc3c2C(=O)c2ccc(OCCN3CCCCC3)cc2)cc1			3.1%	-8.8%	24.6%	> 10 mg/kg	> 10 mg/kg		
O=C(c1ccc(OCCN2CCCCC2)cc1)c1c(-c2ccc3ccccc3c2)sc2cc(O)ccc12	80 nM	0.2 mg/kg				0.1 mg/kg	0.1 mg/kg		

Continued, in another order:

IC50 (Estrogen receptor)	SMILES	ED50 (Rattus norvegicus [1])	Decrease (Rattus norvegicus [2])	Decrease (Rattus norvegicus [3])	Decrease (Rattus norvegicus [4])	minimal effective dose (Rattus norvegicus [5])	minimal effective dose (Rattus norvegicus [6])	Increase (Rattus norvegicus [7])	Decrease (Rattus norvegicus [8])
2.5 nM	Cl.O=C(c1ccc(OCCN2CCCCC2)cc1)c1c(-c2ccccc2)sc2cc(O)ccc12	< 0.1 mg/kg	55.6%	53.4%	66%	> 10 mg/kg	0.1 mg/kg	38.7%	
100 nM	O=C(c1ccc(OCCN2CCCCC2)cc1)c1c(-c2ccc(O)cc2)sc2ccc(O)cc12		10.4%	3.7%	22.6%	> 10 mg/kg	> 10 mg/kg		
1 nM	Cl.O=C(c1ccc(OCCN2CCCCC2)cc1)c1c(-c2ccc(Cl)cc2)sc2cc(O)ccc12	0.3 mg/kg	32.3%	69.9%	65%	> 10 mg/kg	0.1 mg/kg	56.5%	
50 nM	Cc1ccc(-c2sc3cc(O)ccc3c2C(=O)c2ccc(OCCN3CCCCC3)cc2)cc1.Cl	2.9 mg/kg	12.2%	26.5%	69.1%	> 10 mg/kg	1 mg/kg	34.6%	
2 nM	Cc1cc(O)ccc1-c1sc2cc(O)ccc2c1C(=O)c1ccc(OCCN2CCCCC2)cc1	0.4 mg/kg				> 10 mg/kg	0.1 mg/kg		
10 nM	O=C(c1ccc(OCCN2CCCCC2)cc1)c1c(-c2ccccc2O)sc2cc(O)ccc12	> 10 mg/kg	7.8%			> 10 mg/kg	> 10 mg/kg		
2.3 nM	O=C(c1ccc(OCCN2CCCCC2)cc1)c1c(-c2ccc(O)c(Cl)c2)sc2cc(O)ccc12	1.2 mg/kg		52.7%		> 10 mg/kg	10 mg/kg	30.3%	
250 nM	COc1ccc2c(C(=O)c3ccc(OCCN4CCCCC4)cc3)c(-c3ccc(O)cc3)sc2c1	< 0.1 mg/kg	54.8%	64.5%	50%	> 10 mg/kg	1 mg/kg	33.5%	
